# Screens (PubChem BioAssay)
# An excerpt weighted towards active compounds, which were near 1.5% of everything screened.
# PDI turbidity – inhibitors of human PDI, primary screen, biochemical, turbidity, single point, plate reader | Protein disulfide-isomerase (Homo sapiens), P07237 | PDI insulin aggregation turbidity, A650, 90 min | inhibition, % at 10 µM | 350,000 tested, 0.052% active | AID 588391, 2011;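 active means mean inhibition across replicates of 30% or more, whatever share of single replicates reach that level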
# INS-1E GSIS act – GLuc luminescence reporter in INS-1E cells, primary screen for activators of glucose-dependent secretion of insulin; INS-1E GLuc reporter insulin secretion, 2-3 h; activation, % at 16.6 µM; 370,000 tested, 0.61% active; AID 743287, 2014;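 active means lowest replicate activation of at least 40%, so every replicate reaches that level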;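 further: 0% = median of neutral control wells and 100% = median of IBMX positive control wells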
# SIRT5 inh – SIRT5 desuccinylase inhibitors, primary screen, biochemical, fluorescence imaging, single point, set 5 | NAD-dependent protein deacylase sirtuin-5, mitochondrial (Homo sapiens), Q9NXA8 | Purified SirT5, succinyl-peptide AMC, trypsin-coupled fluorescence | inhibition, % at 15 µM | 330,000 tested, 1.1% active; in the data active means inhibition above about 15%
# Target sequence (Q9NXA8 whole entry, looked up): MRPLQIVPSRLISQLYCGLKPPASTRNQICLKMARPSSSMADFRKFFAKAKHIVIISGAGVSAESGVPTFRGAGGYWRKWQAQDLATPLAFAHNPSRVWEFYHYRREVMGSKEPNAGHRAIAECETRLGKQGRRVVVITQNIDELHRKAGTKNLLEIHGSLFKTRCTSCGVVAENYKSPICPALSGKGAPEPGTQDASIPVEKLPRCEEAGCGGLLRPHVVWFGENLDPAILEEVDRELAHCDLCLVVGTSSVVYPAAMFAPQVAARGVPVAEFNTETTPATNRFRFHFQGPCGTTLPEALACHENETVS
# ERp5 block – inhibitors of ERp5-driven insulin aggregation, primary screen, biochemical, turbidity, absorbance 650 nm, single point. Protein disulfide-isomerase A6 (Homo sapiens), Q15084. 90 min. inhibition, % at 9.99 µM. 350,000 tested, 0.05% active. AID 651711, 2012;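 active means mean replicate inhibition above about 25%, with every replicate also reaching it, limit read from the data, passing the limit was not always enough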
# S100A4 inh HTS – inhibitors of S100A4-myosin IIA peptide binding, primary screen, biochemical, fluorescence polarization, TAMRA-MyoIIA peptide; Protein S100-A4 (Homo sapiens), P26447; inhibition, % at 10.7 µM; 360,000 tested, 0.14% active; AID 652163, 2013;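 active means mean inhibition of at least 70% across replicates, with every replicate also reaching that level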
# Target sequence (P26447 whole entry, looked up): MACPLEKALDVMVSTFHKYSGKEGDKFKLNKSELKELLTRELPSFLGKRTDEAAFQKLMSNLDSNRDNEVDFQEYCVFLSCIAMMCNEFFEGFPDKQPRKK
#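 Test system: S100A4 monomer protein; Medium: HEPES pH 7.2 with CaCl2, KCl, NaCl, DTT, Triton; Probe or stimulus: TAMRA-labelled myosin IIA heavy-chain peptide probe, 5 nM; Doses: one dose per compound; Times: polarization read 5 min after assay mix addition, stable 5–60 min; Benchmarks: neutral control DMSO, positive control TFP.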
# Active calls of the source: *; · = no result given; ! = a repeat was not active.
SMILES,PDI turbidity,INS-1E GSIS act,SIRT5 inh,ERp5 block,S100A4 inh HTS
COc1ccc(NC(=O)N(C)C[C@H]2OCCCC[C@@H](C)Oc3ccc(NS(=O)(=O)c4cn(C)cn4)cc3C(=O)N([C@H](C)CO)C[C@H]2C)cc1,·,8,-6,4,11
CNC[C@H]1Oc2c(NC(=O)Nc3ccc4c(c3)OCO4)cccc2C(=O)N([C@@H](C)CO)C[C@H]1C,·,-17,99*,1,5
[O-]/[N+](=C\c1ccccc1)c1ccccc1,-1,1,·,0,-6
O=C(Nc1nnc(-c2ccccc2SCc2ccccc2F)s1)Nc1ccccc1F,9,61*,·,·,·
CO[C@H](CN(C)S(=O)(=O)c1cn(C)cn1)[C@@H](C)CN(C(=O)Nc1ccc(C(F)(F)F)cc1)[C@H](C)CO,·,·,5,0,8
CCC(=O)N1[C@H](CO)[C@H](c2ccc(C#CC3(O)CCCC3)cc2)[C@@H]1CNC(C)=O,·,5,-1,4,2
CCOc1cc(N2CCOCC2)c(OCC)cc1NC(=O)COC(=O)c1cc2ccccc2cc1O,-3,141*,·,·,·
COc1ccc(C(=O)N2CCN(S(=O)(=O)c3ccc(C)cc3C)CC2)cc1S(=O)(=O)N1CCOCC1,-9,·,-1,-1,0
O=S(=O)(c1ccccc1F)N1C[C@@H]2N[C@H](C1)C2c1ccc(/C=C/c2ccccc2)cc1 (stereo partly drawn),·,171*!,3,3,5
Cc1cc(C)nc(N2CCC(C(=O)NCCc3ccc(Cl)cc3)CC2)n1,3,6,15*,-11,15
COc1ccc(NC(=O)N(C)C[C@H]2Oc3ccc(NS(=O)(=O)c4ccccc4)cc3CC(=O)N([C@@H](C)CO)C[C@H]2C)cc1,·,4,5,1,0
COCC(=O)N1C[C@@H](C)[C@H](OC)CN(C)C(=O)c2cc(NC(=O)c3ccccc3)ccc2OC[C@H]1C,·,22,·,2,-1
CC1(C)CC(=O)c2cc(C(=O)NCc3ccco3)c(=O)n(-c3ccccc3)c2C1,-5,·,·,·,·
CCOc1ccccc1NC(=O)C(CC)Sc1nc2ccncc2[nH]1 (stereo not drawn),5,9,0,-6,2
O=C(C[C@H]1C[C@H]2c3cc(NC(=O)NC4CCCCC4)ccc3O[C@H]2[C@@H](CO)O1)NCC(F)(F)F,·,12,8,5,15
O=C1CC(Sc2nnc(-c3ccccc3)o2)C(=O)N1c1ccccc1 (stereo not drawn),4,86*,·,·,·
COc1ccc(S(=O)(=O)Nc2ccc3c(c2)C(=O)N([C@H](C)CO)C[C@H](C)[C@H](CN(C)C(=O)Nc2ccc4c(c2)OCO4)OCCCC[C@H](C)O3)cc1,·,15,17*,-3,-3
C[C@H](NC(=O)[C@H]1N[C@H]2c3ccc(-c4cncnc4)c(=O)n3C[C@H]2[C@@H]1CO)c1ccccc1,·,21,-9,-3,1
CCSc1nnc(NC(=O)c2csc(C)c2)s1,-6,99*,·,·,·
C[C@H]1CN(C)C(=O)c2cccc(NS(C)(=O)=O)c2O[C@@H]1CN(C)S(C)(=O)=O,·,-5,·,·,·
CC1OC(CC(=O)O)CC2=C1C(=O)c1c(O)cccc1C2=O (stereo not drawn),10,72*,-1,8,-3
Cc1cccc(S(=O)(=O)N(C)C[C@H]2OCc3ccccc3-c3c(n(C)c4ccccc34)C(=O)N([C@H](C)CO)C[C@H]2C)c1,·,-20,18*,-4,7
CO[C@@H]1CN(C)C(=O)c2cc(NC(=O)CC(F)(F)F)ccc2OC[C@H](C)N(C(=O)C2CC2)C[C@@H]1C,·,6,·,·,·
C[C@@H](NC(=O)C[C@@H]1C[C@H]2c3cc(NS(=O)(=O)c4ccc(F)cc4)ccc3O[C@H]2[C@@H](CO)O1)c1ccccc1,·,-5,-4,-2,1
COc1ccc(S(=O)(=O)N(C)c2ccc(C(=O)N3CCCC3)cc2)cc1OC,-3,43*,-2,1,0
SMILES,PDI turbidity,INS-1E GSIS act,SIRT5 inh,ERp5 block,S100A4 inh HTS
COc1ccc2cc(S(=O)(=O)N3CCOCC3)ccc2c1,12,·,·,·,·
Cc1ccc(S(=O)(=O)Nc2ccc3c(c2)C(=O)N([C@@H](C)CO)C[C@@H](C)[C@H](CN(C)S(=O)(=O)c2cccs2)OCCCC[C@@H](C)O3)cc1,·,-6,6,-3,-1
C[C@@H]1CN([C@@H](C)CO)C(=O)c2cc(C3=CCCC3)cnc2O[C@@H]1CN(C)C(=O)C1CCC1,·,7,1,5,1
CC(C)CC(=O)N1CCN(Cc2ccccc2[N+](=O)[O-])CC1,-9,5,32*,8,2
O=C(N/N=C/c1ccc(OC2CSC2)cc1)c1ccc(CN2CCOCC2)cc1,-3,-16,28*,4,0
COc1cccc2[nH]c3c(N4CCCCC4)ncnc3c12,-4,17,·,·,·
Cc1cccc(S(=O)(=O)N(C)C[C@H]2OCc3cnnn3CCCC(=O)N([C@@H](C)CO)C[C@@H]2C)c1,·,-10,-2,-6,-3
COc1ccc2c3c([nH]c2c1)[C@@H](CO)N(Cc1nccs1)CC31CN(C(=O)C2CCCC2)C1,·,-7,4,80*,-5
CCCNC(=O)N1C[C@@H](C)[C@@H](OC)CN(C)C(=O)c2cc(NC(=O)CC)ccc2OC[C@H]1C,·,9,-1,0,8
CCN(CC)CCN1C(=O)C2C(C(=O)Nc3cccc(C)c3)C3C=CC2(O3)C1C(=O)NC1CCCC(C)C1C (stereo not drawn),7,8,19*,2,6
N=C1S/C(=C\c2ccc(-c3ccccc3C(=O)O)o2)C(=O)N1c1ccc2c(c1)OCO2,-5,-8,7,3,4
CO[C@H]1CN(C)C(=O)c2cc(NC(=O)c3ccc(F)cc3)ccc2OC[C@@H](C)N(C(=O)CN(C)C)C[C@@H]1C,·,3,·,·,·
O=S(=O)(c1ccccc1)N1CC2(C1)[C@@H](c1ccccc1)[C@@H](CO)N2CC1CC1,·,-15,·,·,·
COc1ccc(NC(=O)C2CCC2)cc1S(=O)(=O)Nc1cc(C)ccc1Br,13,-37,·,2,-10
C[C@H]1CN([C@@H](C)CO)C(=O)c2cccc(NC(=O)c3ccc(-c4nccs4)cc3)c2O[C@H]1CN(C)Cc1ccc(Oc2ccccc2)cc1,·,-53,21*,14,-1
COc1cc(/C=C/C(=O)O)cc(S(=O)(=O)Nc2cccc(S(=O)(=O)N3CCOCC3)c2)c1OC,3,5,22*,0,1
C[C@@H]1CN([C@@H](C)CO)C(=O)c2cc(NS(=O)(=O)c3ccccc3)ccc2O[C@@H]1CN(C)Cc1ccc(Oc2ccccc2)cc1,·,-10,20*,-1,4
FC(F)(F)c1ccc(Cl)c(-n2c(Cc3cccs3)n[nH]c2=S)c1,2,41*,-3,-6,-5
